Compounds with a hit are over-represented: about 2.1% of the library has one in this group of screens.
DENV2 CPE: inhibitors of DENV2 cytopathic effect; DENV2-infected cells, cytopathic effect rescue, plate reader; CPE inhibition, % at 9.99 µM; hit rate 1.7% among 350,000; in the data active = CPE inhibition above about 20%, passing the limit was not always enough; tested in BHK-21 cells;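 note: 0% = median of neutral control wells and 100% = median of positive control wells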
XiGFP reactiv: activators of X-chromosome reactivation in mouse fibroblasts; XiGFP mouse fibroblasts, % GFP-positive cells imaging, 3 d; cells co-treated with 5-aza-dC sensitizer; scaled so ellipticine positive control = 100%; activation, % at 7.58 µM; hit rate 0.055% among 360,000; AID 743238;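 active = mean normalized replicate activation at least 10% and every replicate at or above 10%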;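 note: 0% = median of on-plate neutral control wells and 100% = ellipticine 6 µM median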
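System: 68-5-11 XiGFP fibroblast line | Buffer or medium: DMEM containing 5-aza-dC | Compound: Single point | Times: Compounds 3 days, fix/stain 15 min at room temperature | Benchmarks: Positive control ellipticine, 6 µM final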
Cneo AK release: causes C. neoformans cell lysis; adenylate kinase release luminescence, 4 h; normalised: neutral wells 0, clomiphene wells 100; hit rate 0.2% among 360,000; lysis activity, % at 15 µM; AID 651654;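 active = mean lysis activity across replicates of at least 80%, whatever share of replicates individually reach that level; inactive = mean lysis activity below 80%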
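Assay system: log-phase C. neoformans yeast / Quantity: yeast cell density of 5 × 10^6 cells/mL / Medium: fresh YPD growth medium / Compound: single dose / Timing: static 4 h at 37 °C with compound, 1 h detection / Measured by: adenylate kinase release luminescence / Read-out: lysis from increased AK signal / Benchmarks: Clomiphene as positive lysis control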
C2C12 statin: protects C2C12 myotubes from simvastatin toxicity; ATP luminescence, 48 h; scaled: DMSO 0, geranylgeraniol control 100; rescue of ATP level, % at 7.49 µM; hit rate 0.78% among 330,000;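 active = mean ATP rescue above about 67%, or every replicate alone reaching that limit, limit read from the data, passing the limit was not always enough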;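 note: myotubes were challenged with 10 µM simvastatin during compound exposure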
* hit, by the source's call; ? = inconclusive; / = no result shown.

SMILES | DENV2 CPE | XiGFP reactiv | Cneo AK release | C2C12 statin
OC[C@H]1[C@@H](c2ccc(-c3ccc(F)cc3)cc2)[C@H]2CN(Cc3ccncc3)CCCCN21 | 28* | 0 | 1 | -14
Cc1noc(C)c1NC(=O)Nc1cccc2c1O[C@@H](CN(C)S(=O)(=O)c1cn(C)cn1)[C@@H](C)CN([C@@H](C)CO)C2=O | 27* | 2 | 105* | -7
COc1ccc(NC(=O)c2ccc(CNS(=O)(=O)c3cccc(OC)c3)cc2)cc1 | / | / | -3 | -27
CCCNC(=O)Nc1ccc2c(c1)OC[C@@H](C)N(Cc1ccc(-c3ccccn3)cc1)C[C@H](C)[C@@H](OC)CN(C)C2=O | -1 | 0 | 2 | 11
C[C@H](CO)N1C[C@H](C)[C@@H](CN(C)CC2CCCCC2)Oc2ccc(NC(=O)Nc3cccc4ccccc34)cc2C1=O | 0 | 0 | 0 | 96*
CCS(=O)(=O)N1CCCCN2[C@H](CO)[C@H](c3ccc(C#Cc4ccccn4)cc3)[C@@H]2C1 | -1 | 0 | 3 | -2
CCCc1cc(C(F)(F)F)c(C#N)c(=O)[nH]1 | / | / | 1 | -2
Cc1ccc(S(=O)(=O)N[C@H]2CC[C@@H](CCn3cc(-c4cccc(F)c4)nn3)O[C@H]2CO)cc1 | 34* | 0 | 3 | 7
CCC(=O)Nc1ccc2c(c1)C(=O)N(C)[C@@H]1CC[C@H](CC(=O)NCc3ccccc3Cl)O[C@H]1CO2 | / | 0 | 49 | -3
COc1ccc(NC(=O)N(C)C[C@H]2Oc3ccc(NC(=O)Cn4cnnn4)cc3CC(=O)N([C@@H](C)CO)C[C@@H]2C)cc1 | 56* | 0 | 2 | -14
CCC(=O)Nc1ccc2c(c1)OC[C@@H](C)N(CC1CCCCC1)C[C@@H](C)[C@H](OC)CN(C)C2=O | / | -1 | / | /
COCCCN1C(=O)C(CC(=O)NC2CCCCC2)CC(C(=O)N(C(C)C)C(C)C)=C1C (stereo unspecified) | 27* | / | -1 | -10
C[C@H](CO)N1C[C@H](C)[C@@H](CN(C)S(=O)(=O)c2cccs2)Oc2ccc(NC(=O)CCN3CCOCC3)cc2CC1=O | 1 | 0 | -1 | 20
O=C(OC(C(=O)NCc1ccccc1)c1ccccc1F)c1ccco1 (stereo unspecified) | 0 | 0 | -1 | 1
CCN(CC)C(=O)CN(c1ccc(F)c(Cl)c1)S(C)(=O)=O | / | / | 18 | 70*
Cc1noc(C)c1NC(=O)N[C@@H]1C=C[C@@H](CC(=O)Nc2ccccc2)O[C@@H]1CO | -1 | 0 | 43 | 5
CC(=O)N(C)C[C@H]1Oc2cc(C#Cc3ccc(F)cc3)ccc2S(=O)(=O)N([C@H](C)CO)C[C@@H]1C | / | -1 | 110* | 1
CCS(=O)(=O)Nc1ccc2c(c1)C(=O)N(C)C[C@H](OC)[C@H](C)CN(C(C)=O)[C@H](C)CO2 | 24* | 0 | 54 | 1
O=S(=O)(c1ccccc1)N1C[C@@H]2[C@H](c3ccccc31)[C@@H](CO)N2Cc1ccccc1 | 5 | 0 | -1 | 17
N#C[C@H]1[C@@H](c2ccc(-c3cccc(F)c3)cc2)[C@H](CO)N1c1nc(-c2ccccc2)cs1 | -7 | 0 | / | /
CCCc1cn(CC[C@H]2CC[C@H](NC(=O)Nc3ccccc3F)[C@@H](CO)O2)nn1 | 2 | 0 | 8 | -1
Cn1c(=O)n(Cc2ccccc2)c(=O)c2c1nc1n2CCCN1Cc1ccccc1 | / | / | -3 | 116*
C[C@@H]1CCCCO[C@@H](CN(C)Cc2ccncc2)[C@@H](C)CN([C@H](C)CO)C(=O)c2cc(NS(=O)(=O)c3cn(C)cn3)ccc2O1 | 0 | 0 | -1 | /
C[C@@H]1CN([C@H](C)CO)C(=O)c2cc(N(C)C)ccc2O[C@H]1CN(C)Cc1ccc2c(c1)OCO2 | -9 | -1 | -5 | 1
COc1ccccc1-c1ccc2c(c1)O[C@H](CN(C)C(=O)c1ccccc1)[C@H](C)CN([C@@H](C)CO)S2(=O)=O | 0 | -1 | -3 | -23
SMILES | DENV2 CPE | XiGFP reactiv | Cneo AK release | C2C12 statin
CC(C)C(=O)N(c1ccc2oc(=O)sc2c1)S(=O)(=O)c1ccccc1 | 2 | / | 4 | 106*
CO[C@H]1CN(C)C(=O)c2ccc(NC(=O)C3CC3)cc2OC[C@H](C)N(Cc2ccccc2)C[C@H]1C | 6 | 0 | 1 | 0
CC(C)NC(=O)N1[C@H](CO)[C@H]2c3ccccc3N(C(=O)Nc3ccc(F)cc3)C[C@H]21 | 27* | 0 | 0 | 8
C[C@@H]1CCCCO[C@@H](CN(C)C(=O)C2CCCCC2)[C@@H](C)CN([C@@H](C)CO)C(=O)c2cc(NC(=O)Nc3ccc(F)cc3)ccc2O1 | 21* | 0 | 1 | /
COc1cc(/C=C/C(=O)OCC(=O)Nc2ccc(C)c(S(=O)(=O)N3CCCCC3)c2)ccc1O | 5 | 0 | 1 | /
C[C@@H]1CN([C@H](C)CO)C(=O)c2cccc(NC(=O)C3CC3)c2O[C@H]1CN(C)Cc1ccc(C(=O)O)cc1 | / | 0 | 97* | 0
C[C@@H]1CN([C@H](C)CO)C(=O)Cc2cc(NC(=O)C3CC3)ccc2O[C@@H]1CN(C)S(=O)(=O)c1ccc(Cl)cc1 | -10 | 0 | 0 | -1
COc1cc(OC)cc(-c2c(-c3cccs3)c3cc(-c4ccc(N(C)C)nc4)ccc3n2C)c1 | 34* | 0 | 0 | 6
CCN(C(=O)COC(=O)c1cnc(C)cn1)C1CCCCC1 | / | / | -1 | 135*
Cc1noc(C)c1S(=O)(=O)Nc1ccc2c(c1)CC(=O)N([C@@H](C)CO)C[C@H](C)[C@@H](CN(C)S(=O)(=O)c1ccc(F)cc1)O2 | ? | -1 | -5 | -24
Cc1noc(C)c1NC(=O)Nc1ccc2c(c1)C(=O)N([C@@H](C)CO)C[C@H](C)[C@@H](CN(C)Cc1ccc3c(c1)OCO3)OCCCC[C@@H](C)O2 | -7 | 0 | 1 | /
C[C@@H]1CN([C@H](C)CO)C(=O)Cc2cc(N(C)C)ccc2O[C@@H]1CN(C)C(=O)Nc1ccc2c(c1)OCO2 | 12 | -1 | -4 | 24
CNC[C@@H]1OCCCC[C@@H](C)Oc2ccc(NC(=O)Nc3ccccc3)cc2C(=O)N([C@@H](C)CO)C[C@H]1C | / | -1 | -1 | -21
CCCCNc1c(-c2ccc(Sc3ccc(OC)cc3)cc2)nc2cc(C)ccn12 | 82* | 0 | 12 | 0
Nn1c(SCC(=O)Nc2ccc(F)cc2F)nnc1-c1cccnc1 | / | / | -4 | 112*
C[C@H](CO)N1C[C@H](C)[C@@H](CN(C)Cc2ccc(Oc3ccccc3)cc2)Oc2ccc(NS(=O)(=O)c3cn(C)cn3)cc2CC1=O | -17 | -1 | 110* | -1
Cc1cccc(C)c1Cn1c(C)c(C(=O)NCc2ccc(C#N)cc2)sc1=O | -3 | 0 | -1 | 1
O=C(CSc1ccc(-c2cccnc2)nn1)Nc1ccc(Br)cc1 | 30* | 0 | 5 | -3

Assay outcomes deposited in PubChem by Broad Institute.
